According to ChEMBL document CHEMBL1932971, “Synthesis of uriedo and thiouriedo derivatives of peptide conjugated heterocycles - A new class of promising antimicrobials” (2012):
In brackets after ≈: the same amount, converted by molar mass. Numbered stars: 1 amine (or outer) side, 2 acyl side, 3 side chain; on linkers, the order of the positions; unused ones are H or OH. Peptide text beside a SMILES is read from it. * marks the point of attachment. Piperazinyl(4-(2,3-Cl2Ph)) = Clc1cccc(N2CCN(*)CC2)c1Cl; NH(4-Cl-phenyl) = Clc1ccc(N*)cc1; X1 = Fc1ccc2c(C3CCN(*)CC3)noc2c1; NH(2-F-phenyl) = Fc1ccccc1N*; CO = O=C([*:1])[*:2]

Columns and labels:
Type in all cases: functional
[1] = test system: Aspergillus flavus; assay: Antifungal activity against Aspergillus flavus after 72 hrs by microdilution method
[2] = test system: Escherichia coli; assay: Antibacterial activity against Escherichia coli after 24 hrs by microdilution method
[3] = test system: Klebsiella pneumoniae; assay: Antibacterial activity against Klebsiella pneumoniae at 30 ug/ml after 24 hrs by agar well diffusion method; conditions: read-out: DIZ
Summary of the method: (§1)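 Agar well diffusion. Inocula were grown in nutrient broth at 37 °C for 24 h, then subcultured in nutrient broth at room temperature. Compounds were made as a 1 mg/mL DMSO stock and diluted to 30 µg/mL final. Nutrient agar plates were spread-inoculated and 6 mm wells each got 0.1 mL. Controls were amoxicillin (reference) and DMSO (negative). Incubation was 24 h at 37 °C. Inhibition zone was measured in mm as the mean of three determinations.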

[4] = test system: Fusarium oxysporum; assay: Antifungal activity against Fusarium oxysporum at 30 ug/ml after 72 hrs by agar well diffusion method; conditions: read-out: DIZ
Summary of the method: (§2)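 Fungal well diffusion. Inocula were subcultured in nutrient broth for one day, then spread on solidified medium. Compounds were made as a 1 mg/mL DMSO stock and diluted to 30 µg/mL final. Each 6 mm well got 0.1 mL. Controls were bavistin (reference) and DMSO (negative). Plates stood for 3 days at room temperature. Inhibition zone was measured in mm as the mean of three determinations.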

[5] = test system: Staphylococcus aureus; assay: Antibacterial activity against coagulase-positive Staphylococcus aureus at 30 ug/ml after 24 hrs by agar well diffusion method; conditions: read-out: DIZ; summary of the method: as §1
[6] = test system: Xanthomonas oryzae; assay: Antibacterial activity against Xanthomonas oryzae after 24 hrs by microdilution method
[7] = test system: Fusarium oxysporum; assay: Antifungal activity against Fusarium oxysporum after 72 hrs by microdilution method
[8] = test system: Staphylococcus aureus; assay: Antibacterial activity against coagulase-positive Staphylococcus aureus after 24 hrs by microdilution method
[9] = test system: Klebsiella pneumoniae; assay: Antibacterial activity against Klebsiella pneumoniae after 24 hrs by microdilution method
[10] = test system: Xanthomonas oryzae; assay: Antibacterial activity against Xanthomonas oryzae at 30 ug/ml after 24 hrs by agar well diffusion method; conditions: read-out: DIZ
[11] = test system: Aspergillus flavus; assay: Antifungal activity against Aspergillus flavus at 30 ug/ml after 72 hrs by agar well diffusion method; conditions: read-out: DIZ; summary of the method: as §2
[12] = test system: Aspergillus niger; assay: Antifungal activity against Aspergillus niger at 30 ug/ml after 72 hrs by agar well diffusion method; conditions: read-out: DIZ; summary of the method: as §2
[13] = test system: Escherichia coli; assay: Antibacterial activity against Escherichia coli at 30 ug/ml after 24 hrs by agar well diffusion method; conditions: read-out: DIZ; summary of the method: as §1
[14] = test system: Aspergillus niger; assay: Antifungal activity against Aspergillus niger after 72 hrs by microdilution method

| Compound | MIC [1] [mg/L] | MIC [2] [mg/L] | zone of inhibition at 30 µg/mL [3] [mm] | zone of inhibition at 30 µg/mL [4] [mm] | zone of inhibition at 30 µg/mL [5] [mm] | MIC [6] [mg/L] | MIC [7] [mg/L] | MIC [8] [mg/L] | MIC [9] [mg/L] | zone of inhibition at 30 µg/mL [10] [mm] | zone of inhibition at 30 µg/mL [11] [mm] | zone of inhibition at 30 µg/mL [12] [mm] | zone of inhibition at 30 µg/mL [13] [mm] | MIC [14] [mg/L] |
| --- | --- | --- | --- | --- | --- | --- | --- | --- | --- | --- | --- | --- | --- | --- |
| O=C(CNC(=O)Nc1ccccc1F)N[C@@H](Cc1ccccc1)C(=O)NCC(=O)N[C@@H](Cc1ccccc1)C(=O)N1CCC[C@H]1C(=O)N1CCC(c2noc3cc(F)ccc23)CC1 ({NH(2-F-phenyl)-CO}-GFGFP-X1) | 4.75 (≈ 5.5 µM) | 5 (≈ 5.79 µM) | 36 | 39 | 34 | 5 (≈ 5.79 µM) | 4.25 (≈ 4.93 µM) | 4.25 (≈ 4.93 µM) | 3.25 (≈ 3.77 µM) | 40 | 35 | 40 | 39 | 3.25 (≈ 3.77 µM) |
| O=C(CNC(=O)Nc1ccccc1F)N[C@@H](Cc1ccccc1)C(=O)NCC(=O)N[C@@H](Cc1ccccc1)C(=O)N1CCC[C@H]1C(=O)N1CCN(c2cccc(Cl)c2Cl)CC1 ({NH(2-F-phenyl)-CO}-GFGFP-{Piperazinyl(4-(2,3-Cl2Ph))}) | 5.25 (≈ 6.01 µM) | 5.5 (≈ 6.29 µM) | 35 | 34 | 33 | 5.75 (≈ 6.58 µM) | 5 (≈ 5.72 µM) | 5 (≈ 5.72 µM) | 4 (≈ 4.58 µM) | 38 | 34 | 39 | 37 | 4 (≈ 4.58 µM) |
| O=C(CNC(=O)Nc1ccccc1F)NCC(=O)N[C@@H](Cc1ccccc1)C(=O)N1CCC[C@H]1C(=O)N1CCC(c2noc3cc(F)ccc23)CC1 ({NH(2-F-phenyl)-CO}-GGFP-X1) | 13 (≈ 18.2 µM) | 12 (≈ 16.8 µM) | 27 | 31 | 25 | 9 (≈ 12.6 µM) | 14 (≈ 19.6 µM) | 11 (≈ 15.4 µM) | 9 (≈ 12.6 µM) | 29 | 29 | 34 | 31 | 9 (≈ 12.6 µM) |
| CC[C@H](C)[C@H](NC(=O)CNC(=O)CNC(=O)Nc1ccccc1F)C(=O)N1CCC[C@H]1C(=O)N1CCN(c2cccc(Cl)c2Cl)CC1 ({NH(2-F-phenyl)-CO}-GGIP-{Piperazinyl(4-(2,3-Cl2Ph))}) | 14 (≈ 20.2 µM) | 13 (≈ 18.8 µM) | 23 | 30 | 24 | 10 (≈ 14.4 µM) | 15 (≈ 21.7 µM) | 12 (≈ 17.3 µM) | 10 (≈ 14.4 µM) | 26 | 28 | 32 | 29 | 11 (≈ 15.9 µM) |
| CC(C)[C@H](NC(=O)CNC(=O)Nc1ccccc1F)C(=O)NCC(=O)N[C@H](C(=O)N1CCC[C@H]1C(=O)N1CCC(c2noc3cc(F)ccc23)CC1)C(C)C ({NH(2-F-phenyl)-CO}-GVGVP-X1) | 5.75 (≈ 7.5 µM) | 7.75 (≈ 10.1 µM) | 33 | 33 | 30 | 6.75 (≈ 8.8 µM) | 7 (≈ 9.13 µM) | 6.75 (≈ 8.8 µM) | 5.25 (≈ 6.85 µM) | 35 | 32 | 36 | 34 | 5 (≈ 6.52 µM) |
| CC(C)[C@H](NC(=O)CNC(=O)Nc1ccccc1F)C(=O)NCC(=O)N[C@H](C(=O)N1CCC[C@H]1C(=O)N1CCN(c2cccc(Cl)c2Cl)CC1)C(C)C ({NH(2-F-phenyl)-CO}-GVGVP-{Piperazinyl(4-(2,3-Cl2Ph))}) | 6.25 (≈ 8.04 µM) | 8.25 (≈ 10.6 µM) | 32 | 32 | 29 | 7.25 (≈ 9.32 µM) | 7.5 (≈ 9.64 µM) | 7.25 (≈ 9.32 µM) | 6 (≈ 7.71 µM) | 34 | 31 | 35 | 33 | 5.5 (≈ 7.07 µM) |
| O=C(CNC(=O)Nc1ccc(Cl)cc1)N[C@@H](Cc1ccccc1)C(=O)NCC(=O)N[C@@H](Cc1ccccc1)C(=O)N1CCC[C@H]1C(=O)N1CCC(c2noc3cc(F)ccc23)CC1 ({NH(4-Cl-phenyl)-CO}-GFGFP-X1) | 6.25 (≈ 7.11 µM) | 6.25 (≈ 7.11 µM) | 33 | 35 | 31 | 6.5 (≈ 7.39 µM) | 6 (≈ 6.82 µM) | 6 (≈ 6.82 µM) | 4.75 (≈ 5.4 µM) | 35 | 31 | 38 | 34 | 4.75 (≈ 5.4 µM) |
| CC(C)[C@H](NC(=O)CNC(=O)Nc1ccc(Cl)cc1)C(=O)NCC(=O)N[C@H](C(=O)N1CCC[C@H]1C(=O)N1CCC(c2noc3cc(F)ccc23)CC1)C(C)C ({NH(4-Cl-phenyl)-CO}-GVGVP-X1) | 7.5 (≈ 9.57 µM) | 9.25 (≈ 11.8 µM) | 29 | 32 | 27 | 8.5 (≈ 10.9 µM) | 8.5 (≈ 10.9 µM) | 8.75 (≈ 11.2 µM) | 6.75 (≈ 8.62 µM) | 26 | 29 | 33 | 30 | 6.5 (≈ 8.3 µM) |
